Experimental data: article PMC11596327 (Chemistry (Weinheim an der Bergstrasse, Germany), 2023)

Experiments:
Caspase-7 wt = molecular target: T1, Caspase-7 wt (Homo sapiens, UniProt P55210); assay: Fluorometric steady-state kinetics assay; type: biochemical; details: C7 pre-saturated with DICA (DICA-C7)
T1 sequence (P55210 24-198 limits assumed): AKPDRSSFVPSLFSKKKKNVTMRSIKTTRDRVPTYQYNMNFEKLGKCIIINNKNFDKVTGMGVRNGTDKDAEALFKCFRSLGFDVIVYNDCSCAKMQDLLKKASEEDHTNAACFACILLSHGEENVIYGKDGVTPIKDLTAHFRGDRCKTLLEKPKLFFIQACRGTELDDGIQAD
T1 sequence (P55210 207-303 limits assumed): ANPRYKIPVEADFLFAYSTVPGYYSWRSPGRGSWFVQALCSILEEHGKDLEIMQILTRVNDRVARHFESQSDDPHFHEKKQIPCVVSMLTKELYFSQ
In short: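 Fluorometric steady-state kinetic assays on wild-type C7 and wild-type C3. Both IC50 and Ki were derived. Ki came from fitting a non-competitive inhibitor equation. Values are reported with confidence intervals at the 95% level.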

C7 wt = molecular target: T2, C7 wt (Homo sapiens, UniProt P55210); assay: Fluorometric stopped-flow pre-steady state kinetics assay; type: biochemical; details: with increasing concentrations of inhibitor
T2 sequence (P55210 24-198 limits assumed): T1 sequence (P55210 24-198 limits assumed)
T2 sequence (P55210 207-303 limits assumed): T1 sequence (P55210 207-303 limits assumed)
In short: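 Fluorescence stopped-flow on wild-type caspase-7. Progress curves were recorded with test compound at 6 to 500 uM or with DMSO alone, and a covalent allosteric inhibitor served as the assay-development control. Each curve was fitted individually to a pre-steady-state burst equation plus linear steady-state rate to give burst amplitude and k_burst. SE comes from a 95% confidence interval.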

C7 = molecular target: T3, C7 (Homo sapiens, UniProt P55210); assay: Differential scanning fluorimetry; type: binding; details: DICA-saturated C7 plus Ac-DEVD-CMK
T3 sequence (P55210 24-198 limits assumed): T1 sequence (P55210 24-198 limits assumed)
T3 sequence (P55210 207-303 limits assumed): T1 sequence (P55210 207-303 limits assumed)

## O=C(COc1ccc(Cl)cc1Cl)NCCS [DICA, 2-(2,4-Dichlorophenoxy)-N-(2-mercaptoethyl)-acetamide, reference compound]
Caspase-7 wt
  turnover of Ac-DEVD-AFC substrate: no turnover
C7 wt
  burst amplitude: decrease
  burst phase rate constant (kburst): no change
C7
  formation of physical enzyme-substrate-inhibitor (ESI) complex: able to physically bind substrate and DICA simultaneously
